Reference: ChEMBL document CHEMBL3994654, “Discovery of phenyl acetamides as potent and selective GPR119 agonists” (Bioorg Med Chem Lett, 2017)
pEC50, pIC50: −log10 of the molar value. Values after ≈ are worked out from the molar mass of the structure shown.

Columns and labels:
[1] = target: T1, Glucose-dependent insulinotropic receptor (Homo sapiens, UniProt Q8TDV5); experiment: Agonist activity at human GPR119 expressed in HEK293 cells assessed as increase in intracellular cAMP level after 60 mins by HTRF assay; type: functional, cell-based
T1 sequence (Q8TDV5 whole entry): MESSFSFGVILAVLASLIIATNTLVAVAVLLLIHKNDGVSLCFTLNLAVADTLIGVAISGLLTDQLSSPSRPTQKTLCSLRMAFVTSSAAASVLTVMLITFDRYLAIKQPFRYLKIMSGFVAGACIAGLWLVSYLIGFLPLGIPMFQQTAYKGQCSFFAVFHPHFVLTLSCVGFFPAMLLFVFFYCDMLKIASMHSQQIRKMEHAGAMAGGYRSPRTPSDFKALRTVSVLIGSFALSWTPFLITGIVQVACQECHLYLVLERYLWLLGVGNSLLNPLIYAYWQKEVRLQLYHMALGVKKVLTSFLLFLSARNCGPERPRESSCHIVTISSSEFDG
In short: (§1)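 cAMP stimulation is also given as % control at the top concentration, relative to an internal agonist control set at 100% cAMP stimulation. EC50 values are means of at least 2 independent experiments, except for two compounds.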

[2] = target: T2, Glucose-dependent insulinotropic receptor (Homo sapiens) (UniProt Q8TDV5); experiment: Agonist activity at human GPR119 expressed in HEK293 cells assessed as increase in intracellular cAMP level after 60 mins by HTRF assay relative to control; type: functional, cell-based
T2 sequence (whole entry): T1 sequence (Q8TDV5 whole entry)
In short: (§2)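 EC50 values are means of at least 2 independent experiments, with a few single determinations. Maximal response is reported as the percentage of cAMP stimulation at the maximal dose tested, normalised to an internal agonist control set as 100%.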

[3] = target: T3, Glucose-dependent insulinotropic receptor (Mus musculus, UniProt Q7TQP3); experiment: Agonist activity at mouse GPR119 expressed in CHO cells co-expressing Galpha15 assessed as increase in intracellular cAMP level after 60 mins by HTRF assay; type: functional, cell-based; in short: as §1
T3 sequence (Q7TQP3 whole entry): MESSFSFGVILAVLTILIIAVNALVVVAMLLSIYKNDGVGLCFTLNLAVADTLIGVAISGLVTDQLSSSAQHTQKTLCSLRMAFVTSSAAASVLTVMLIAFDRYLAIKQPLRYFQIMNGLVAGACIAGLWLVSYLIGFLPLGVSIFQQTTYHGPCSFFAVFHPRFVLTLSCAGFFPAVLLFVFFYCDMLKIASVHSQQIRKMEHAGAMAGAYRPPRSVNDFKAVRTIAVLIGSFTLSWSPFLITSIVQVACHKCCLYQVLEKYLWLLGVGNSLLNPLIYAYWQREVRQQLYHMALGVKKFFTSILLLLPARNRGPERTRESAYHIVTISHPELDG

[4] = target: T4, Glucose-dependent insulinotropic receptor (Mus musculus) (UniProt Q7TQP3); experiment: Agonist activity at mouse GPR119 expressed in CHO cells co-expressing Galpha15 assessed as increase in intracellular cAMP level after 60 mins by HTRF assay relative to control; type: functional, cell-based; in short: as §2
T4 sequence (whole entry): T3 sequence (Q7TQP3 whole entry)

[5] = Kinetic solubility in fasted state simulated intestinal fluid at pH 6.5; type: physicochemical; conditions: read-out: Kinetic_solubility
[6] = Half life in Wistar Han rat at 0.5 mg/kg, iv by LC-MS/MS analysis; type: ADME, organism-based; conditions: in vivo
[7] = target: T5, Voltage-gated inwardly rectifying potassium channel KCNH2 (Homo sapiens, UniProt Q12809)
[8] = target: T5, Voltage-gated inwardly rectifying potassium channel KCNH2; experiment: Inhibition of human ERG by PatchXpress method

T5 sequence (Q12809 whole entry): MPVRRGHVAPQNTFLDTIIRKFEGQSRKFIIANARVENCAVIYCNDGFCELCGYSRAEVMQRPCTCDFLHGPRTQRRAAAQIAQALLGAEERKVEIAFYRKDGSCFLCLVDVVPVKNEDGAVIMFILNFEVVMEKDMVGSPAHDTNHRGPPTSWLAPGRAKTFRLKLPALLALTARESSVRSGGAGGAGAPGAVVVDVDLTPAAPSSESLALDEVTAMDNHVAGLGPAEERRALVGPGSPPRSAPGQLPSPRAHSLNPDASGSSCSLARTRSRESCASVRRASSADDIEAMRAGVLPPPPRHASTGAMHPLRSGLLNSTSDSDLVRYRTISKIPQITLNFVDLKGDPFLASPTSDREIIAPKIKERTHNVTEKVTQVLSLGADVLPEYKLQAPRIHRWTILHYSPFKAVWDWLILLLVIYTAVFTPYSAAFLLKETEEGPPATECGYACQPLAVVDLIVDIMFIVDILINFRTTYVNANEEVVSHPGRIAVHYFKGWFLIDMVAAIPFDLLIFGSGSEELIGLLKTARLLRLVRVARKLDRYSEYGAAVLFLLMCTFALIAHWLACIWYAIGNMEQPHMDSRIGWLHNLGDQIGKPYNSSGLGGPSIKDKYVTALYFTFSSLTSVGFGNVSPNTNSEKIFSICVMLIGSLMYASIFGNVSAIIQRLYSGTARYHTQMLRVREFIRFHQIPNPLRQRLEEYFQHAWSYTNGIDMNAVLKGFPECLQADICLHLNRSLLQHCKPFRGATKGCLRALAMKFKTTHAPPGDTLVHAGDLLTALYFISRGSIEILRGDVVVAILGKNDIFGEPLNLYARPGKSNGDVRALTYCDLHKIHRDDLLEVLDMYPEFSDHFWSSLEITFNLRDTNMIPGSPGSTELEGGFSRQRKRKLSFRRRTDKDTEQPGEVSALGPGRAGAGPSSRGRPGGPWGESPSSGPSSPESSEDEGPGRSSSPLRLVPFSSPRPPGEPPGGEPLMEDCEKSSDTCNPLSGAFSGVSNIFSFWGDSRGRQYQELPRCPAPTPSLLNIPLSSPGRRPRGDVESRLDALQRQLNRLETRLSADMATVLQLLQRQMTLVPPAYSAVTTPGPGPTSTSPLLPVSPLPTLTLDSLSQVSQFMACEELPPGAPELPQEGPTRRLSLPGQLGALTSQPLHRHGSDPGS

SMILES | pEC50 [1] | Activity [2] | pEC50 [3] | Activity [4] | solubility kinetic [5] | half-life [6] | pIC50 [7] | pIC50 [8]
O=C(Cc1ccc(OCC[C@@H]2C[C@@H]2C2CCN(c3ncc(Cl)cn3)CC2)cc1F)N1CCC1 | 9.70 | 106% | 9.40 | 146% | 137 µM (≈ 64.8 µg/mL) | 6.9 h | 5.48 | 
NC(=O)Cc1ccc(OCC[C@@H]2C[C@@H]2C2CCN(c3ncc(Cl)cn3)CC2)cc1 | 7.17 | 85% | 7.80 | 68% |  |  |  | 
O=C(Cc1ccc(OCC[C@@H]2C[C@@H]2C2CCN(c3ncc(Cl)cn3)CC2)nc1)N1CCC1 | 8.03 | 112% | 8.29 | 133% | 83 µM (≈ 37.8 µg/mL) |  | 5.68 | 
CC1(OC(=O)N2CCC([C@H]3C[C@H]3CCOc3ccc(CC(=O)N4CCC4)c(F)c3)CC2)CC1 | 8.48 | 127% | 8.18 | 115% | 138 µM (≈ 63.3 µg/mL) | 1.6 h | 4.64 | 5.07
COCc1cnc(N2CCC([C@H]3C[C@H]3CCOc3ccc(CC(=O)N4CCC4)c(F)c3)CC2)nc1 | 9.15 | 82% | 8.80 | 90% | 152 µM (≈ 73.4 µg/mL) | 1.9 h | 4.72 | 
O=C(Cc1ccc(OCC[C@@H]2C[C@@H]2C2CCN(c3ncc(Cl)cn3)CC2)c(F)c1)N1CCC1 | 8.66 | 106% | 8.80 | 91% | 65 µM (≈ 30.7 µg/mL) |  |  | 
O=C(Cc1ccc(OCC[C@@H]2C[C@@H]2C2CCN(c3ncc(Cl)cn3)CC2)cc1)N1CCC1 | 9.10 | 82% | 9.30 | 93% | 97 µM (≈ 44.1 µg/mL) | 4.7 h | 5.13 | 
